Measured values published in ChEMBL document CHEMBL1275379, “Indazolylpyrazolopyrimidine as highly potent B-Raf inhibitors with in vivo activity” (J Med Chem, 2010).
The source made the active and inactive calls. The calls are words filed in the database; no cut-off is given here.

How the values were obtained:
[1] = Inhibition of RPS6K at 1 uM
[2] = Half life in nude mouse liver microsomes; assay type: ADME, Microsome
[3] = target: Protein kinase C gamma type (Homo sapiens) (UniProt P05129); assay: Inhibition of PRKCG at 1 uM
[4] = target: Tyrosine-protein kinase Lck (Homo sapiens, UniProt P06239); assay: Inhibition of LCK at 1 uM
[5] = target: Protein kinase C beta type (Homo sapiens) (UniProt P05771); assay: Inhibition of PRKCB2 at 1 uM
Protein kinase C beta type (Homo sapiens), sequence (P05771 2-671 limits assumed): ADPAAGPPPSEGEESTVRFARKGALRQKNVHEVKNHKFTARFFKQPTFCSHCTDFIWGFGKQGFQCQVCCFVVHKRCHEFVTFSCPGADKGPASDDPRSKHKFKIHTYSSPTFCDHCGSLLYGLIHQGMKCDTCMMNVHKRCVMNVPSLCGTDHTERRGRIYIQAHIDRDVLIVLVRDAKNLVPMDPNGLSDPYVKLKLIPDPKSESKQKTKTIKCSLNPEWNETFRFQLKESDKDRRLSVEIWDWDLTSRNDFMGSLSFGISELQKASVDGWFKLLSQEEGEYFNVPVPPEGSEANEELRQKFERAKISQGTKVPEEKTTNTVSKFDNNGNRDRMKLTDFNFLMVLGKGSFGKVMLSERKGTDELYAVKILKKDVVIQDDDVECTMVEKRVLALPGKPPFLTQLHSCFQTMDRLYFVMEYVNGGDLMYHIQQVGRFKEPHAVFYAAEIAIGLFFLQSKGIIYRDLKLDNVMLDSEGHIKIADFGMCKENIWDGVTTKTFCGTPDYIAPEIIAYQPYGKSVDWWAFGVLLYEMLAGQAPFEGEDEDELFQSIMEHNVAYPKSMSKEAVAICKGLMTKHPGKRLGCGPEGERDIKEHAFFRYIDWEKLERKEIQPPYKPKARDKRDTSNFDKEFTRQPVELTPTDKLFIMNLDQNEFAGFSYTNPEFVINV

[6] = Drug level in plasma of human A375 cells xenografted nude mouse at 25 mg/kg, po after 24 hrs; assay type: ADME, organism-based, A-375; design: dose 25 mg/kg, route oral; conditions: read-out: Drug uptake
[7] = target: Tyrosine-protein kinase CSK (Homo sapiens) (UniProt P41240); assay: Inhibition of CSK at 1 uM
Tyrosine-protein kinase CSK (Homo sapiens), sequence (P41240 2-450 limits assumed): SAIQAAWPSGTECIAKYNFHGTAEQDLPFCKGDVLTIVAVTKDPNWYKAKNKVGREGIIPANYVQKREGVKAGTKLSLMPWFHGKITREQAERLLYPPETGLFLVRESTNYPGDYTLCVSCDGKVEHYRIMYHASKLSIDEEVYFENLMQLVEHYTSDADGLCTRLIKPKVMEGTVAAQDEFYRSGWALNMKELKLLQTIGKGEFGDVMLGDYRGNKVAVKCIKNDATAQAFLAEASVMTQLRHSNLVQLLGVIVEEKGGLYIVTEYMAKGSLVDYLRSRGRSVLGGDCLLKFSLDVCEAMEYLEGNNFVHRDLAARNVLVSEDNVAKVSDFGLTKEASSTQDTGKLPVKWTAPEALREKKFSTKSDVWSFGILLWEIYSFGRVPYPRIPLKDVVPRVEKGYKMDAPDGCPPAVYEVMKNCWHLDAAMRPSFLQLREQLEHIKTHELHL

Mus musculus [8] = assay: Inhibition of BRAF-mediated ERK phosphorylation in human A375 cells xenografted nude mouse at 10 mg/kg, po QD; assay type: functional, organism-based; design: dose 10 mg/kg; conditions: A-375
Outline: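 Nude mice bearing A375 xenografts received an oral 10 mg/kg dose once daily. Tumours were taken from treated and untreated animals 6 h after the first dose, and ERK phosphorylation in tumour tissue was measured.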

[9] = target: Hepatocyte growth factor receptor (Homo sapiens) (UniProt P08581); assay: Inhibition of MET at 1 uM
[10] = target: Dual specificity mitogen-activated protein kinase kinase 1 (Homo sapiens) (UniProt Q02750); assay: Inhibition of MAP2K at 1 uM
[11] = Clearance in nude mouse; assay type: ADME, organism-based; conditions: in vivo
[12] = target: Receptor-type tyrosine-protein kinase FLT3 (Homo sapiens) (UniProt P36888); assay: Inhibition of FLT3 at 1 uM
Receptor-type tyrosine-protein kinase FLT3 (Homo sapiens), sequence (P36888 whole entry): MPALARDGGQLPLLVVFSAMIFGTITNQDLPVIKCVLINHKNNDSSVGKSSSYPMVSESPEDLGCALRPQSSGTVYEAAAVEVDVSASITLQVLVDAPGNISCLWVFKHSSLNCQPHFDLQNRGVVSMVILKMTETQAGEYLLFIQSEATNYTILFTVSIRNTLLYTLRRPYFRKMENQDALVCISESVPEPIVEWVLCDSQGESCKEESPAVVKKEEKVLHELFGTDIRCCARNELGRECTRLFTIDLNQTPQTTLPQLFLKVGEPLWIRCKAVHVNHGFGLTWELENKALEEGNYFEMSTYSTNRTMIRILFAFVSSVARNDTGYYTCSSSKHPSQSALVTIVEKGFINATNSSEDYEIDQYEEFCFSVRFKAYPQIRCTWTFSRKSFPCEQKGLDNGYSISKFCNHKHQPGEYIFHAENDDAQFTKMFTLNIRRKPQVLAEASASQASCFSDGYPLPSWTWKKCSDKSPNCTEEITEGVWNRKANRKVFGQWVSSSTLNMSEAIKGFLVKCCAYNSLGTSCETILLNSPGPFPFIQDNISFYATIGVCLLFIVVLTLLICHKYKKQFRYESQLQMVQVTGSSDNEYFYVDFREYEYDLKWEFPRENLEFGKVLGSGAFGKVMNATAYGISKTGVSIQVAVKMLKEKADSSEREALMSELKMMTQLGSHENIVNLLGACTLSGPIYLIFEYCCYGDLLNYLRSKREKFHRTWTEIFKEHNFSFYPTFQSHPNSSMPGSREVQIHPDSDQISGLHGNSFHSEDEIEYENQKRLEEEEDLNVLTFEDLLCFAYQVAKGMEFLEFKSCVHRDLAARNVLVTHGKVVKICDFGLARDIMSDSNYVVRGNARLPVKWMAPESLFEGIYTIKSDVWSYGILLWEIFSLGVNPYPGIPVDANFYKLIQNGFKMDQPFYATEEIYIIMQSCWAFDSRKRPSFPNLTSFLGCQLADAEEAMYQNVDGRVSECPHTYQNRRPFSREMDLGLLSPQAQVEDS

[13] = target: Cyclin-dependent kinase 2/cyclin A (Homo sapiens) (UniProt P24941+P20248+P78396); assay: Inhibition of CDK2/cyclin A at 1 uM; assay type: protein-complex assay
Mus musculus [14] = assay: Toxicity in human A375 cells xenografted nude mouse; assay type: organism-based, A-375; conditions: in vivo
[15] = target: Tyrosine-protein kinase BTK (Homo sapiens) (UniProt Q06187); assay: Inhibition of BTK at 1 uM
[16] = Oral bioavailability in nude mouse at 10 mg/kg; assay type: ADME, organism-based; conditions: in vivo, read-out: Activity
[17] = target: Protein kinase C beta type (Homo sapiens) (UniProt P05771); assay: Inhibition of PRKCB1 at 1 uM
[18] = target: RAC-alpha serine/threonine-protein kinase (Homo sapiens) (UniProt P31749); assay: Inhibition of AKT1 at 1 uM
[19] = target: Aurora kinase A (Homo sapiens) (UniProt O14965); assay: Inhibition of AURKA at 1 uM
[20] = target: Proto-oncogene tyrosine-protein kinase Src (Homo sapiens) (UniProt P12931); conditions: 1 uM
[21] = target: Inhibitor of nuclear factor kappa-B kinase subunit beta (Homo sapiens) (UniProt O14920); assay: Inhibition of IKBKB at 1 uM
Inhibitor of nuclear factor kappa-B kinase subunit beta (Homo sapiens), sequence (O14920 whole entry): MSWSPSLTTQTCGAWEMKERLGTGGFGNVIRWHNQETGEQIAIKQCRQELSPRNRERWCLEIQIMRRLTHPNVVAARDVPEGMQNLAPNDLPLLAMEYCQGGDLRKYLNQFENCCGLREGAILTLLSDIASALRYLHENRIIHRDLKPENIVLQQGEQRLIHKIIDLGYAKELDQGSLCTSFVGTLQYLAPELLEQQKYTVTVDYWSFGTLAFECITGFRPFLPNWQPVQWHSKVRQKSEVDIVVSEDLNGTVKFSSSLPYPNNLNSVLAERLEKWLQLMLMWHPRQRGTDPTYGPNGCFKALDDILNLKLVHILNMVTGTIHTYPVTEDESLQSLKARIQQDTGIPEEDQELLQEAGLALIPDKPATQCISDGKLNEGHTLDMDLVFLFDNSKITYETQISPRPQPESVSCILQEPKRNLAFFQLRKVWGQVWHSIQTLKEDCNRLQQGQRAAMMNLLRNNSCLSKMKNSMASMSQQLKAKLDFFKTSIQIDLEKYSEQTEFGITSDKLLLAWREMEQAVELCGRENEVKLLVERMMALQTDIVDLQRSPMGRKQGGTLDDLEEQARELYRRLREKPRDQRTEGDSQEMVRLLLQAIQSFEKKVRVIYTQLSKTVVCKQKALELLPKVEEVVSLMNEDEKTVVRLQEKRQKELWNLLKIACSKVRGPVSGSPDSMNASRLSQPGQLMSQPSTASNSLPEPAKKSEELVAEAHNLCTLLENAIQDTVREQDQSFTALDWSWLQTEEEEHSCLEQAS

[22] = target: Epidermal growth factor receptor (Homo sapiens, UniProt P00533)
[23] = target: Insulin-like growth factor 1 receptor (Homo sapiens) (UniProt P08069); assay: Inhibition of IGF1R at 1 uM
Insulin-like growth factor 1 receptor (Homo sapiens), sequence (P08069 31-736 limits assumed): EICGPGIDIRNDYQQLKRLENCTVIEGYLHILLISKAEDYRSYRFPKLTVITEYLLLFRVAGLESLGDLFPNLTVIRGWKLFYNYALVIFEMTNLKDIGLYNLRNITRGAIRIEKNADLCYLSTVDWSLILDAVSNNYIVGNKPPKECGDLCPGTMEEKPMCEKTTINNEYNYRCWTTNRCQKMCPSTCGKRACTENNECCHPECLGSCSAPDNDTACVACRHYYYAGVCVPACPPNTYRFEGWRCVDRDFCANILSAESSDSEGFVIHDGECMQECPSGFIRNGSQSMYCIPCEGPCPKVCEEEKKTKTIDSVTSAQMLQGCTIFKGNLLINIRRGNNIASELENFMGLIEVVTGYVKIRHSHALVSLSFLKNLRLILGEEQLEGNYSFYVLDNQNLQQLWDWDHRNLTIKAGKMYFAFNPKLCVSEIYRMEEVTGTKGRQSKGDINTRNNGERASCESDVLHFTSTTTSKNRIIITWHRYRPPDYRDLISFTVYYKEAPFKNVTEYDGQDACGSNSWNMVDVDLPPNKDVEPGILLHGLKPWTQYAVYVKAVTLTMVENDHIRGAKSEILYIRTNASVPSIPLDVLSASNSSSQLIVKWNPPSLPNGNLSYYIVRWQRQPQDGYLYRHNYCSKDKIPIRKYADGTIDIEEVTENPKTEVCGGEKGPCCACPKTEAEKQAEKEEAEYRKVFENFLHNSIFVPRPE
Insulin-like growth factor 1 receptor (Homo sapiens), sequence (P08069 741-1367 limits assumed): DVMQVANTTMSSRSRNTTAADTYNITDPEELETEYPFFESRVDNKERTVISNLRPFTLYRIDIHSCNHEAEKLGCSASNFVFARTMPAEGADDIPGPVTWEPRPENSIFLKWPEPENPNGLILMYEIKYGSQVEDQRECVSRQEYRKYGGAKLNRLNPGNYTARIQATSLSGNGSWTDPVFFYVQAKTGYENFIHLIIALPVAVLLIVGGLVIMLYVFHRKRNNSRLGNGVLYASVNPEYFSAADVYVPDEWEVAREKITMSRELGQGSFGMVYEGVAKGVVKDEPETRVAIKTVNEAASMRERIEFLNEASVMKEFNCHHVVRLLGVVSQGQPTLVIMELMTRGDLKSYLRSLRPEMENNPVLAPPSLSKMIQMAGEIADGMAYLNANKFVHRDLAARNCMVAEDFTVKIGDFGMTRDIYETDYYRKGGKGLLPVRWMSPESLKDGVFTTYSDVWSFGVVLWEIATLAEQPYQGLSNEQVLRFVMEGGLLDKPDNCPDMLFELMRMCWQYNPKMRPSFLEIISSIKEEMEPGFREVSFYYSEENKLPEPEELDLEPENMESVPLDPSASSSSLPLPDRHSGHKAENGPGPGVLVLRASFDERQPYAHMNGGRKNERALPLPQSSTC

COLO 205 = assay: Antitumor activity against human COLO205 cells xenografted in nude mouse assessed as tumor growth inhibition at 7.5 mg/kg, po; assay type: functional, organism-based; design: dose 7.5 mg/kg
[24] = target: RAF proto-oncogene serine/threonine-protein kinase (Homo sapiens, UniProt P04049); conditions: 1 uM
[25] = AUC (infinity) in nude mouse at 10 mg/kg, po; assay type: ADME, organism-based; design: time infinity, dose 10 mg/kg, route oral; conditions: plasma
[26] = target: Mitogen-activated protein kinase 14 (Homo sapiens, UniProt Q16539); assay: Inhibition of MAPK14
[27] = Half life in human liver microsomes; assay type: ADME, Microsome
[28] = target: Rho-associated protein kinase 1 (Homo sapiens) (UniProt Q13464); assay: Inhibition of ROCK1 at 1 uM
[29] = target: Vascular endothelial growth factor receptor 3 (Homo sapiens) (UniProt P35916); assay: Inhibition of FLT4 at 1 uM
Mus musculus [30] = assay: Inhibition of BRAF-mediated ERK phosphorylation in human A375 cells xenografted nude mouse at 50 mg/kg, iv after 24 hrs; assay type: functional, organism-based; design: dose 50 mg/kg; conditions: A-375
[31] = target: Vascular endothelial growth factor receptor 1 (Homo sapiens) (UniProt P17948); assay: Inhibition of FLT1 at 1 uM
[32] = target: Proto-oncogene tyrosine-protein kinase receptor Ret (Homo sapiens, UniProt P07949); assay: Inhibition of RET at 1 uM
[33] = Half life in nude mouse; assay type: ADME, organism-based; conditions: in vivo
[34] = target: Glycogen synthase kinase-3 alpha (Homo sapiens) (UniProt P49840); assay: Inhibition of GSK3A at 1 uM
A-375 = assay: Antitumor activity against human A375 cells xenografted in nude mouse assessed as tumor growth inhibition at 7.5 mg/kg, po; assay type: functional; conditions: read-out: TGI
Outline: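 A375 xenografts in nude mice dosed orally once daily; n = 10 per arm; tumour size measured by caliper at set times; error shown as standard deviation.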

[35] = target: Serine/threonine-protein kinase B-raf (Homo sapiens, UniProt P15056); assay: Inhibition of BRAF at 1 uM

CN1C[C@@H]2C[C@H]1CN2c1cc(F)c(-c2ccnc3c(-c4cccc5[nH]ncc45)c(-c4ccncc4)nn23)c(F)c1
inhibition [1]: 14%
half-life [2]: > 0.5 h
inhibition [3]: 15%
inhibition [4]: 73%
inhibition [5]: 51%
concentration at 24 h [6]: 60 nM
inhibition [7]: 19%
inhibition (Mus musculus [8]): Active
inhibition [9]: 66%
inhibition [10]: 12%
clearance [11]: 23 mL/min/kg
inhibition [12]: 23%
inhibition [13]: 4%
Activity (Mus musculus [14]): Non-toxic
inhibition [15]: 48%
bioavailability [16]: 54%
inhibition [17]: 39%
inhibition [18]: 5%
inhibition [19]: 7%
inhibition [20]: 77%
inhibition [21]: 5%
IC50 [22]: 173 nM
inhibition [23]: 5%
TGI (COLO 205): Active
inhibition [24]: 88%
AUC(0-inf) [25]: 4000 ng·h/mL
IC50 [26]: 145 nM
half-life [27]: > 0.5 h
inhibition [28]: 3%
inhibition [29]: 17%
inhibition (Mus musculus [30]): Active
inhibition [31]: 14%
inhibition [32]: 84%
half-life [33]: 3.5 h
inhibition [34]: 34%
inhibition in vivo at 7.5 mg/kg (A-375): 39%
inhibition [35]: 100%
